Published values pooled from the literature.
Read-out: metabolic stability
Host: mouse
Medium: liver microsomes

Cc1cc(N2C(=O)NC(C)(C)C2=O)cc(C(F)(F)F)n1 — microsomal CLint: 19 µL/min/mg
Cc1[nH]c(C)c(S(=O)(=O)Nc2ccc(C(F)(F)F)c(Cl)c2)c1C(=O)N(C)C — microsomal CLint: 179 µL/min/mg
O=C1NC2(CCS(=O)(=O)CC2)C(=O)N1c1ccc(F)c(C(F)(F)F)c1 — microsomal CLint: < 7 µL/min/mg
CNCCNC(=O)c1cc(C(C)C)nc2c1cnn2C(C)C — microsomal CLint: 175 µL/min/mg
O=c1c2c([nH]c3cc(OC(F)(F)F)ccc13)CCCC2 — microsomal CLint (1 µM; pH 7.4): 139 µL/min/mg
CC1(C)NC(=O)N(c2ccc(F)c(CC(F)(F)F)c2)C1=O — microsomal CLint: < 7 µL/min/mg
CC(C)n1ncc2c(C(=O)NC(C)(C)CN)cc(C3CC3)nc21 — microsomal CLint: 19.1 µL/min/mg
CCCN(CCC)CCCOc1ccc2c(=O)c3c([nH]c2c1)CCCC3 — microsomal CLint (1 µM; pH 7.4): 34.1 µL/min/mg
CC(C)c1cc(C(=O)NCCN2CCCC2)c2cnn(C(C)C)c2n1 — microsomal CLint: 49.1 µL/min/mg
CC(C)(C)OC(=O)N1CCC(Oc2ccc3c(=O)c4c(F)cc(Cl)cc4[nH]c3c2)C1 (stereo not drawn) — microsomal CLint (1 µM; pH 7.4): 16.7 µL/min/mg
Cc1[nH]c(C)c(S(=O)(=O)Nc2ccc(C(F)(F)F)c(Cl)c2)c1C(=O)N1CCC(F)(F)C1 — microsomal CLint: 59 µL/min/mg
CC(C)n1ncc2c(C(=O)NCC3(C)CNC3)cc(C3CC3)nc21 — microsomal CLint: < 9.6 µL/min/mg
CCCCCCCCCCCCCCCC(=O)NCCOC(=O)C[C@@H](CN)CC(C)C — microsomal CLint (1 µM; pH 7.4): 14.6 µL/min/mg
CC(C)(C)OC(=O)N1CCC(Oc2ccc3c(=O)c4c(F)cc(Cl)cc4[nH]c3c2)CC1 — microsomal CLint (1 µM; pH 7.4): 12.5 µL/min/mg
CC1(C)NC(=O)N(c2cccc(C(F)(F)F)n2)C1=O — microsomal CLint: < 7 µL/min/mg
COc1ccc(Cn2cc(CO[C@@H]3O[C@H]4[C@H](OC[C@H]4O)[C@H]3O)nn2)cc1 — microsomal CLint: < 14.4 µL/min/mg
O=c1c2ccc(OCc3cccc(OC(F)(F)F)c3)cc2[nH]c2cc(F)cc(Cl)c12 — microsomal CLint (1 µM; pH 7.4): 7.26 µL/min/mg
CC1(C(F)(F)F)NC(=O)N(c2ccc(F)c(C(F)(F)F)c2)C1=O (stereo not drawn) — microsomal CLint: < 7 µL/min/mg
